Laboratory results as given in PMC3628437 (Antiviral research, 2013).

How the values were obtained:
hepatitis B virus (HBV) = test: Real-time immune-absorbance PCR; assay type: cell-based; settings: for Fold HBV reduction / Reduction of HBV virion levels in culture medium: G2.215 cells; for Fold HBV reduction: 10 μM compound, HBV DNA in culture medium by IA-PCR; for Reduction of HBV virion levels in culture medium: 5μM
feline herpesvirus-1 = settings: ref Romanowski et al., 1999; Storey et al., 2002; cited from earlier work
HBV replication [1] = test: Southern blot of cellular HBV replication intermediates in G2.215 cells; assay type: cell-based, hepatitis B virus; settings: any concentration tested
In short: (§1)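 Cytoplasmic core DNA: one 6-well-plate well lysed 10 min at 37°C in Tris-EDTA pH 8.0 with NP40/sucrose. Nuclei removed; capsids PEG8000/NaCl-precipitated 2 h at 4°C, pronase/SDS-digested 1 h at 37°C, phenol-extracted, ethanol-precipitated. Half run on 1.5% agarose, depurinated, denatured, neutralised, blotted and probed with α-32P-UTP HBV probe for RC, DSL and SS forms. HepDE19 tet-free 5 days before dosing; G2.215 kept in G418.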

[2] = tested on: HBV large surface protein (LHBs); test: Western blot of LHBs-containing HBV particles in G2.215 culture medium; assay type: cell-based, hepatitis B virus; settings: G2.215 cells, 10 or 20μM, 6 day treatment
equine herpesvirus-4 = settings: ref Romanowski et al., 1999; Storey et al., 2002; cited from earlier work
HBV virions = assay type: cell-based, hepatitis B virus; settings: HepDE19 cells, 5 day treatment
In short: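 HepDE19 cells (DMEM/F12, 10% FBS, tetracycline-suppressed) were switched to tet-free medium for 5 days, then dosed for 5 days at several concentrations (0.5% DMSO final). Virions from 1ml clarified medium were precipitated with 10% PEG8000 (final), 1 h at 4°C, pelleted and dissolved in TNE pH7.4. Run on non-denaturing 1% agarose to separate virions from naked nucleocapsids, then blotted and hybridized with labeled HBV probe.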

influenza virus = settings: ref Mekler et al., 1969; cited from earlier work
HBV replication [3] = test: Southern blot of cellular HBV DNA in HepDE19 cells; assay type: cell-based, hepatitis B virus; settings: up to 10 μM
In short: as §1

Varicella Zoster Virus = settings: ref Mekler et al., 1969; cited from earlier work

O=C(c1ccc(OCCN2CCCCC2)cc1)c1c(-c2ccc(O)cc2)sc2cc(O)ccc12 [Raloxifene]
Fold HBV reduction (hepatitis B virus (HBV); 6 days): 3.5 Fold

Nc1ccn([C@@H]2CS[C@H](CO)O2)c(=O)n1 [lamivudine]
CT of medium from treated G2.215 cells (hepatitis B virus (HBV); 30μM, 6 days, carrier alone CT ~26 undiluted): 30–31 CT

CCCOc1ccc(C(=O)OCCN(CC)CC)cc1N [Proparacaine]
Inactivation of virus (feline herpesvirus-1): can inactivate
Level of relaxed circular HBV DNA (RC-DNA) versus untreated control (HBV replication [1]): no reduction
Reduction of HBV virion levels in culture medium (hepatitis B virus (HBV)): ~ 3 CT
Fold HBV reduction (hepatitis B virus (HBV); 6 days): 6 Fold
IC50 (hepatitis B virus (HBV); Hepatitis B virus, read-out: IC50 against HBV): 1 µM
Inhibition of secretion of HBV particles containing LHBs in culture medium [2]: 3- to 4 fold
Inactivation of virus (equine herpesvirus-4): can inactivate

C[C@@H]1C/C=C/C=C/C=C/C=C/[C@H](O[C@@H]2O[C@H](C)[C@@H](O)[C@H](N)[C@@H]2O)C[C@@H]2O[C@](O)(C[C@@H](O)C[C@H]3O[C@@H]3/C=C/C(=O)O1)C[C@H](O)[C@H]2C(=O)O [Natamycin]
Fold HBV reduction (hepatitis B virus (HBV); 6 days): 4 Fold

C=Cc1c(C)c2cc3nc(c4c5[n-]c(cc6nc(cc1[n-]2)C(C)=C6CC)c(C)c5C(=O)[C@@H]4C(=O)OC)[C@@H](CCC(=O)O)[C@@H]3C.[Mg+2] [Chlorophyllide]
Formation and secretion of nucleocapsids (HBV virions): not affected
Viral particles in cell culture medium (HBV virions): reduces viral particles in the cell culture medium in a dose-dependent manner
Inactivation of virus (influenza virus): inactivate
Reduction of HBV virion levels in culture medium (hepatitis B virus (HBV)): ~ 2 CT
Fold HBV reduction (hepatitis B virus (HBV); 6 days): 4 Fold
RC or SS DNA levels (cellular HBV DNA) (HBV replication [3]): did not repress
Inactivation of virus (Varicella Zoster Virus): inactivate
